Results collected from several papers.
Lines come from different studies, so protocols differ.
Target: Serine/threonine-protein kinase 17A (STK17A, Homo sapiens, UniProt Q9UEE5)
One construct used (Q9UEE5 1-414): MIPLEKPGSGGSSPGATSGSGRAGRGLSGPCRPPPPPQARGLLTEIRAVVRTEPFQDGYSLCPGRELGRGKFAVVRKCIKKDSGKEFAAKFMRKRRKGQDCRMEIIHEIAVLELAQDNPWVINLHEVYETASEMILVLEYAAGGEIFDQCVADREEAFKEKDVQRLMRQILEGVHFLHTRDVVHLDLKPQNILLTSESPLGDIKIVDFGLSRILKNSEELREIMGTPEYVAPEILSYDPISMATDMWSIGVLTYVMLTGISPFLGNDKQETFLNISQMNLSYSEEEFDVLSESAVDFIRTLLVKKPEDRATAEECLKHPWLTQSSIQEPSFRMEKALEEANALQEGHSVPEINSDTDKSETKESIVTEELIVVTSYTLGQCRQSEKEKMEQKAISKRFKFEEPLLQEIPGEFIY

With `CCN1CCN(Cc2ccc(C(=O)Nc3ccc(C)c(Oc4ccc5c(c4)CC(=O)N5)c3)cc2C(F)(F)F)CC1` the remaining binding was 100% (binding, competition with immobilised ligand; 1 µM).
`CN(C)c1nccc(-c2cnn3ncccc23)n1` has a remaining binding of 76% (binding; 1 µM).
`CSc1cccnc1N1CCN(Cc2nc3ccccc3[nH]2)CC1` gave a remaining binding of 98% (cell-free assay, competition with immobilised ligand; 1 µM).
With `CN(c1nccc(-c2cnn3ncccc23)n1)C1CC1` the remaining binding was 100% (binding; 1 µM).
The remaining binding of `O=C(Nc1c[nH]nc1C(=O)NC1CCNCC1)c1cc(F)cc(F)c1` is reported as 95% (binding, competition with immobilised ligand; 1 µM).
With `COc1cnc(Nc2cccc(S(N)(=O)=O)c2)nc1N1CCN(c2ccccc2)CC1` the remaining binding was 100% (binding, competition with immobilised ligand; 1 µM).
With `C[C@H](c1cccc(C#N)c1)n1cc(Cl)cc(C(N)=O)c1=N` the remaining binding was 85% (cell-free assay, competition with immobilised ligand; 1 µM).
The remaining binding of `O=C(c1ccc(Nc2ncc(Cl)c(-c3cc4ccccc4s3)n2)cc1)N1CCC(N2CCCC2)CC1` is reported as 0% (binding, competition with immobilised ligand; 1 µM).
`O=C(NCc1ncc(C(F)(F)F)cc1Cl)c1ccc2c(c1)C1(CCS(=O)(=O)CC1)[C@@H](C1CC1)N2S(=O)(=O)c1ccc(F)cc1` gave a remaining binding of 73% (cell-free assay, competition with immobilised ligand; 1 µM).
With `FC(F)(F)Oc1cccc(-c2cnc3ccc(-c4ccncc4)nn23)c1` the remaining binding was 12% (cell-free assay, competition with immobilised ligand; 5 µM).
With `N[C@@H]1CCN(c2nccc(-c3cnn4ncccc34)n2)C1` the remaining binding was 100% (binding; 1 µM).
`O=C(NCCCN1CCOCC1)c1ccc(Nc2ncc(Cl)c(-c3ccc(Cl)s3)n2)cc1` has a remaining binding of 0.85% (binding, competition with immobilised ligand; 1 µM).
For `c1cnn2ncc(-c3ccnc(N4CCC45COC5)n3)c2c1`, the remaining binding was 100% (binding; 1 µM).
`C[C@@]1(Cc2ccc(C#N)cc2)C(=O)N(c2cc(Cl)cc(Cl)c2)c2ncc(C(=O)NC3(c4nc(C5CCC5)no4)CC3)n21` gave a remaining binding of 91% (cell-free assay, competition with immobilised ligand; 1 µM).
`O=C(NCCCN1CCOCC1)c1ccc(Nc2nccc(-c3cc4ccccc4s3)n2)cc1` has a remaining binding of 0% (binding, competition with immobilised ligand; 1 µM).
`C[C@H]1CCN(c2nccc(-c3cnn4ncccc34)n2)C1` gave a remaining binding of 13% (binding; 1 µM).
`c1ccc(N2CCN(Cc3nc4ccccc4[nH]3)CC2)nc1` gave a remaining binding of 100% (cell-free assay, competition with immobilised ligand; 1 µM).
`COc1cnc(Nc2cccc(S(N)(=O)=O)c2)nc1N1CCN(c2ccccc2)C(=O)C1` has a remaining binding of 98% (binding, competition with immobilised ligand; 1 µM).
The remaining binding of `COc1cc(-c2cn(C3CCc4c(F)cccc4N(CC(F)(F)F)C3=O)nn2)ccc1-n1cnc(C)c1` (stereo not shown) is reported as 100% (cell-free assay, competition with immobilised ligand; 1 µM).
The remaining binding of `COc1ccnn2ncc(-c3ccnc(N(C)C)n3)c12` is reported as 96% (binding; 1 µM).
With `COc1ccc2c(O[C@@H]3C[C@H]4C(=O)N[C@]5(C(=O)O)CC5/C=C\CCCCC[C@H](NC(=O)OC5CCCC5)C(=O)N4C3)cc(-c3csc(NC(=O)C(C)C)n3)nc2c1C` (stereo partly shown) the remaining binding was 99% (cell-free assay, competition with immobilised ligand; 1 µM).
The remaining binding of `Nc1ncc2c(n1)-c1c([nH]c3ccc(C#CC4CC4)cc13)CCCC2` is reported as 98% (binding, competition with immobilised ligand; 1 µM).
